Experimental data as given in ChEMBL document CHEMBL2346655, “Synthesis and in vitro biological evaluation of 2,6,9-trisubstituted purines targeting multiple cyclin-dependent kinases” (Eur J Med Chem, 2013).
Activity calls are given as the source filed them. The calls are words filed in the database; no cut-off is given here.

How the values were obtained:
[1] = biological target: T1, CDK9/cyclin T1 (Homo sapiens) (UniProt O60563+P50750); experiment: Inhibition of CDK9/CyclinT1-mediated phosphorylation of RNA polymerase 2 at Ser5 in human HCT116 cells up to 25 uM after 24 hrs by immunoblotting analysis; format: cell-based; settings: HCT-116
Procedure, shortened: (§1)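 Immunoblot: cells lysed by harvesting in Laemmli sample buffer, proteins run on SDS-PAGE, electroblotted to nitrocellulose, blocked, primary antibodies overnight, peroxidase-conjugated secondaries, ECL detection by CCD camera. Antibodies included anti-phospho RNA polymerase II (S2), anti-RNA polymerase II (ARNA-3), anti-p53 (DO-1), anti-p21waf1 (118), anti-PCNA.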

[2] = test system: HCT-116; experiment: Induction of apoptosis in human HCT116 cells assessed as caspase-3/7 activation up to 25 uM by fluorescence assay; format: functional, cell-based
Procedure, shortened: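 After 24 h treatment, cells were lysed on ice for 20 min in pH 7.4 HEPES/KCl/EDTA/EGTA/0.2% CHAPS buffer with protease inhibitors and cleared at 10,000 × g for 30 min at 4 °C. Protein was equalized, then incubated for 1 h with 100 μM Ac-DEVD-AMC in PIPES buffer pH 7.3 containing DTT. Fluorescence was read at 355/460 nm; 100 μM Ac-DEVD-CHO served as the negative control.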

[3] = biological target: Cyclin-dependent kinase 7/ cyclin H (Homo sapiens, UniProt P50613); experiment: Inhibition of CDK7/CyclinH/MAT1 (unknown origin) using (YSPTSPS)2KK as substrate; format: protein-complex assay
Procedure, shortened: (§2)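 Buffer was 60 mM HEPES-NaOH pH 7.5, 3 mM MgCl2, 3 mM MnCl2, vanadate, DTT and PEG. Reactions were stopped with H3PO4 and spotted on P-81 paper, which was then washed. Radioactivity was imaged; IC50 taken from dose–response curves.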

[4] = biological target: T1, CDK9/cyclin T1 (Homo sapiens); experiment: Inhibition of CDK9/CyclinT1 in human HCT116 cells assessed as increase in p53 expression at 1 to 5 uM after 24 hrs by immunoblotting analysis; format: cell-based; settings: HCT-116; procedure, shortened: as §1
[5] = test system: K562; experiment: Cell cycle arrest in human K562 cells assessed as accumulation at subG1 phase at 5 uM after 24 hrs by propidium iodide staining-based flow cytometric analysis (reference value: 2.4%); format: functional
Procedure, shortened: (§3)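 Sub-confluent cells treated at several concentrations for 24 h, then pulsed with 10 μM BrdU for 30 min at 37 °C before harvest. Cells were PBS-washed, fixed in 70% ethanol, denatured in 2 M HCl and neutralized. Stained with fluorescein anti-BrdU and propidium iodide; DNA content read by flow cytometry with 488 nm excitation.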

[6] = test system: HCT-116; experiment: Cell cycle arrest in human HCT116 cells assessed as accumulation at G2/M phase at 0.2 uM after 24 hrs by propidium iodide staining-based flow cytometric analysis (reference value: 19.6%); format: functional; procedure, shortened: as §3
[7] = test system: K562; experiment: Cell cycle arrest in human K562 cells assessed as accumulation at S phase at 1 uM after 24 hrs by propidium iodide staining-based flow cytometric analysis (reference value: 38.8%); format: functional; procedure, shortened: as §3
[8] = test system: HCT-116; experiment: Cell cycle arrest in human HCT116 cells assessed as accumulation at G1 phase at 0.2 uM after 24 hrs by propidium iodide staining-based flow cytometric analysis (reference value: 48.8%); format: functional; procedure, shortened: as §3
[9] = test system: HCT-116; experiment: Induction of apoptosis in human HCT116 cells assessed as PARP cleavage up to 5 uM after 24 hrs by immunoblotting analysis; format: functional, cell-based
Procedure, shortened: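 Cells were treated for 24 h, harvested directly into Laemmli sample buffer, and run on SDS-PAGE. Proteins were blotted to nitrocellulose, blocked, probed overnight with primary antibodies, then with peroxidase-linked secondaries. Bands were detected by ECL with a CCD camera. PCNA and tubulin served as loading references.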

[10] = test system: K562; experiment: Ratio of roscovitine IC50 to compound IC50 for human K562 cells; format: functional
Procedure, shortened: (§4)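 Cytotoxicity IC50s underlying the ratio: cells treated in triplicate with three-fold compound dilutions for 72 h, then Calcein AM added and live-cell fluorescence read at 485/538 nm (ex/em).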

[11] = biological target: Cyclin-dependent kinase 5/CDK5 activator 1 (Homo sapiens, UniProt Q00535); experiment: Inhibition of CDK5/P35 (unknown origin) using histone H1 as substrate; format: protein-complex assay
[12] = test system: HCT-116; experiment: Ratio of roscovitine IC50 to compound IC50 for human HCT116 cells; format: functional; procedure, shortened: as §4
[13] = biological target: T1, CDK9/cyclin T1 (Homo sapiens); experiment: Inhibition of CDK9/CyclinT1 in human HCT116 cells assessed as decrease in Mdm2 expression at 1 to 5 uM after 24 hrs by immunoblotting analysis; format: cell-based; settings: HCT-116; procedure, shortened: as §1
[14] = biological target: CDK9/cyclin T1 (Homo sapiens, UniProt P50750); experiment: Inhibition of CDK9/CyclinT1 (unknown origin) using (YSPTSPS)2KK as substrate; format: protein-complex assay; procedure, shortened: as §2
[15] = test system: K562; experiment: Cell cycle arrest in human K562 cells assessed as accumulation at G1 phase at 1 uM after 24 hrs by propidium iodide staining-based flow cytometric analysis (reference value: 47.3%); format: functional; procedure, shortened: as §3

Sequence of Cyclin-dependent kinase 5/CDK5 activator 1 (Q00535 whole entry): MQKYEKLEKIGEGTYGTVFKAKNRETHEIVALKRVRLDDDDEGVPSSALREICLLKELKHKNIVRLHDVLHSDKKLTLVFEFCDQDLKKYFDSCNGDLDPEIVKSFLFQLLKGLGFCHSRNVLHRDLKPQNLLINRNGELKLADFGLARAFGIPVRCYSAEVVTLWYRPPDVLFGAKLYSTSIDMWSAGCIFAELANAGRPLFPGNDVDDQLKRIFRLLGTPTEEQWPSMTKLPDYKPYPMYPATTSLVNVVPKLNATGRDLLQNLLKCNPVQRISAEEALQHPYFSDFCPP
Sequence of Cyclin-dependent kinase 5/CDK5 activator 1 (Q15078 whole entry, further chain): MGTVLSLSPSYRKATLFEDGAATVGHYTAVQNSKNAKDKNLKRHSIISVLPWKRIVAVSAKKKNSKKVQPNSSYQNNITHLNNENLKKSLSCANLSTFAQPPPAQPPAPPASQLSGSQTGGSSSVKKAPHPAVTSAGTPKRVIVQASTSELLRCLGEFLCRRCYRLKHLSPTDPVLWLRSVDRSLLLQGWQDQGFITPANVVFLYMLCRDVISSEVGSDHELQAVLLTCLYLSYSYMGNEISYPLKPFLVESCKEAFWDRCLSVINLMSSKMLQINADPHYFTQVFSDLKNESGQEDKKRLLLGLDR
Sequence of CDK9/cyclin T1 (O60563 whole entry): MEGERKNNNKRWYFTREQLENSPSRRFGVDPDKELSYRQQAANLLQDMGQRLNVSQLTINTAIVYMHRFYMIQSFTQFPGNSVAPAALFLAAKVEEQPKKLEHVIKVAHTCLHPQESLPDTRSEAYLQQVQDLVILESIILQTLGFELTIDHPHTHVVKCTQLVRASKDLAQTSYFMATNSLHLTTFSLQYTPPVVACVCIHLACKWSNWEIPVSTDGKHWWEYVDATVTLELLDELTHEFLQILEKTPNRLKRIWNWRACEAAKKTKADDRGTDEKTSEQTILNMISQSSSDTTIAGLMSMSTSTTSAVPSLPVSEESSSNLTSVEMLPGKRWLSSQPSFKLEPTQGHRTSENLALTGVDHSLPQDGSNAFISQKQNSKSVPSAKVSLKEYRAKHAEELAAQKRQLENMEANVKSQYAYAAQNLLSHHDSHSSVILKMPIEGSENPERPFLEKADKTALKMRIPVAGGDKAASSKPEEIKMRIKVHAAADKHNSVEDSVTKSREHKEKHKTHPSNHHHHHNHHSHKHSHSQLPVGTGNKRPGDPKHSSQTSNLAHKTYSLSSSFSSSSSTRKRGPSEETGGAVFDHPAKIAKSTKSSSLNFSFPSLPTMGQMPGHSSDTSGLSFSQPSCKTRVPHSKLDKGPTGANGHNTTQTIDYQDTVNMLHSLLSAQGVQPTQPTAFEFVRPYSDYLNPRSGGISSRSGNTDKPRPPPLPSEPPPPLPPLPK
Sequence of CDK9/cyclin T1 (P50750 whole entry): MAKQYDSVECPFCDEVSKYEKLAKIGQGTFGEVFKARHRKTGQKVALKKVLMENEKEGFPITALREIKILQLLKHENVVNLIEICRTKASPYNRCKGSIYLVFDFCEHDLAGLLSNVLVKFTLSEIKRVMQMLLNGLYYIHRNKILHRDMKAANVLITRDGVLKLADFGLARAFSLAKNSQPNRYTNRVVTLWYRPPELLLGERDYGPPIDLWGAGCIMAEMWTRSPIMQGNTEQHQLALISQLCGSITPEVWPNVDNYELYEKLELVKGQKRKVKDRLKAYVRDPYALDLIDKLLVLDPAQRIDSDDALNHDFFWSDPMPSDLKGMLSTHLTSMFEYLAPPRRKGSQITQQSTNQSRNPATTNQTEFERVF
Sequence of Cyclin-dependent kinase 7/ cyclin H (P51946 whole entry): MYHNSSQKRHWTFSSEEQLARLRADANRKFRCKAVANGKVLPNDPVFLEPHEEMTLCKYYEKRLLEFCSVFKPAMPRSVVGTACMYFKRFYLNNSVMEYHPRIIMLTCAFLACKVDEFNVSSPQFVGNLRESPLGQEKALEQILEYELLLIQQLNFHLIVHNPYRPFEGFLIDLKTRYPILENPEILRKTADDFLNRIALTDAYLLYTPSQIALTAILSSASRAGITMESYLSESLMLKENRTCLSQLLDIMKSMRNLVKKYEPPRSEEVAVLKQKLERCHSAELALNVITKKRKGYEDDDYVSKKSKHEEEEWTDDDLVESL
Sequence of Cyclin-dependent kinase 7/ cyclin H (P50613 whole entry): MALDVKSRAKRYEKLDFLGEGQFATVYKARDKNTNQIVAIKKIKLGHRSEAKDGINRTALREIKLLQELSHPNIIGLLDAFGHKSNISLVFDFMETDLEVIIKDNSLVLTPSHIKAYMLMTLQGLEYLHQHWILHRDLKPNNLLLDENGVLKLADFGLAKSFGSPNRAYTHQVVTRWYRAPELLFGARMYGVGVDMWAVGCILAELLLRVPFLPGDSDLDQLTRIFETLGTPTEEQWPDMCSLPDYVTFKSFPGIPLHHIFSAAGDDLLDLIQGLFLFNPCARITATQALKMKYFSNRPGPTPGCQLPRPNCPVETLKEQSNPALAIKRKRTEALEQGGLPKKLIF

inhibition [1]: Active | IC50 [3]: 97 nM | inhibition [4]: Active | IC50 [11]: 71 nM | inhibition [13]: Active | IC50 [14]: 165 nM
Compound: CC[C@@H](Nc1nc(NCc2cc(Cl)ccc2O)c2ncn(C(C)C)c2n1)C(C)O (mixture of isomers)
Activity [2]: Active | Activity [5]: 10.9% | Activity [6]: 23.4% | Activity [7]: 39.8% | Activity [8]: 45.6% | Activity [9]: Active | Ratio IC50 [10]: >9 | Ratio IC50 [12]: >9 | Activity [15]: 31.5%
